Measured values: PubChem BioAssay AID488811 (Sanford-Burnham Center for Chemical Genomics, 2010)
Calls of active or inactive are those of the source.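 The calls were made as follows: active = mean EC50 below 10 µM; inactive = the rest.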

biological target: Apelin receptor (Homo sapiens) (UniProt P35414); experiment: APJ agonists, beta-arrestin recruitment, SAR follow-up, cell-based, luminescence (AID 488811); conditions: CHO-K1 AGTRL-1 PathHunter beta-arrestin
How it was run: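 Material: CHO-K1 APJ β-arrestin enzyme-fragment complementation cells. Times: overnight seeding, 90 min compound exposure at 25 °C. Measured by: β-gal complementation luminescence, 60 min reagent incubation.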

Sequence of Apelin receptor (Homo sapiens) (P35414 whole entry, looked up, the tested form may be a part): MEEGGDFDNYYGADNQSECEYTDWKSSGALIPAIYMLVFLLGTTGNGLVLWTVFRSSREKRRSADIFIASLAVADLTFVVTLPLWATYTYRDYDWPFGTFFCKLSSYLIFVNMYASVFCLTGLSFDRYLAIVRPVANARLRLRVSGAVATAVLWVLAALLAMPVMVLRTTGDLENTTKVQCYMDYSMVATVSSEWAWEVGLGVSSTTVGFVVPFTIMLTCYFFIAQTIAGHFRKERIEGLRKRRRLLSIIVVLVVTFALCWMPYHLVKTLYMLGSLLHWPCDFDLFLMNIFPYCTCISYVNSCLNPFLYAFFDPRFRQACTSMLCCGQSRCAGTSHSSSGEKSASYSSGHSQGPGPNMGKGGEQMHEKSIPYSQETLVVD

Row | SMILES | EC50
1 | CC1=C(C)C(=NOS(=O)(=O)c2ccc(C)cc2)C=CC1=O | > 79 µM (inactive)
2 | CC1=CC(=NOS(=O)(=O)c2ccc(Cl)cc2)C=C(C)C1=O | 2.9 µM
3 | CC1=CC(=O)C=C/C1=N\OS(=O)(=O)c1ccc(C)cc1 | > 79 µM (inactive)
4 | CC1=CC(=NOS(=O)(=O)c2ccccc2)C=C(C)C1=O | 2.5 µM
5 | CCSc1nc(O)c(CC)c(=O)n1C(C)CC (stereo not drawn) | inactive
6 | CCN1/C(=C\C=C2/SC(=S)N(C)C2=O)Sc2ccccc21 | > 79 µM (inactive)
7 | CCN1/C(=C/C(=O)c2sc(=S)n(CC)c2O)Sc2ccccc21 | > 79 µM (inactive)
8 | CC1=C/C(=N\OS(=O)(=O)c2ccc(Cl)cc2)C=CC1=O | > 79 µM (inactive)
9 | COc1ccccc1-n1c(SCC(=O)c2ccccc2)nc(O)cc1=O | inactive
10 | CCSc1nc(O)c(CC)c(=O)n1C1CCCCC1 | > 79 µM (inactive)
11 | CC1=CC(=NOS(=O)(=O)c2ccc(C)cc2)C=C(C)C1=O | 2.52 µM
12 | CC1=CC(=NOS(=O)(=O)c2ccccc2)C(C(C)C)=CC1=O | 7.43 µM
13 | CC1=CC(=O)C=C(C)C1=NOS(=O)(=O)c1ccccc1 | > 79 µM (inactive)
14 | CCc1c(O)nc(SC)n(C2CCCCC2)c1=O | > 79 µM (inactive)
15 | O=S(=O)(Nc1nc(-c2ccccc2)cs1)c1ccc(Br)cc1 | > 79 µM (inactive)
16 | CC1=CC(=NOS(=O)(=O)c2ccccc2)C=CC1=O | > 79 µM (inactive)
17 | COc1ccc(S(=O)(=O)O/N=C2\C=C(C(C)C)C(=O)C=C2C)cc1 | 4.93 µM
18 | CCCCSc1nnc(NC(=O)CSc2nc3ncccc3[nH]2)s1 | > 79 µM (inactive)
19 | O=S(=O)(Nc1nc(-c2ccccc2)cs1)c1ccc(Cl)cc1 | > 79 µM (inactive)
20 | CN(C)CCSc1nc(O)c(-c2ccccc2)c(=O)n1-c1ccccc1 | > 79 µM (inactive)
21 | CC1=C/C(=N\OS(=O)(=O)c2ccc(C)cc2)C(C)=CC1=O | 5.4 µM
22 | C=CCSc1nc(O)c(CC)c(=O)n1C1CCCCC1 | > 79 µM (inactive)

Row | SMILES | EC50
23 | Cc1ccc(S(=O)(=O)ON=C2C=CC(=O)C=C2)cc1 | > 79 µM (inactive)
24 | COc1ccc(S(=O)(=O)ON=C2C=C(C)C(=O)C(C)=C2)cc1 | 2.56 µM
25 | Cc1cc(C)n2nc3nc(N4CCOCC4)nc(-c4ccccc4)c3c2n1 | > 79 µM (inactive)
26 | CC1=C/C(=N/OS(=O)(=O)c2ccc(C)cc2)C(C(C)C)=CC1=O | 9.9 µM
27 | Cc1ccc(S(=O)(=O)Nc2nc(-c3ccccc3)cs2)cc1 | > 79 µM (inactive)
28 | CCN1C(c2ccccc2)=C(c2ccccc2)S/C1=C/C=C1\SC(=S)N(C)C1=O | 3.44 µM
29 | CSc1nc(=O)cc(N)n1-c1ccc(C)cc1 | > 79 µM (inactive)
30 | CCc1c(O)nc(SCc2ccccc2)n(C2CCCCC2)c1=O | > 79 µM (inactive)
31 | CCc1c(O)nc(SCc2ccccc2)n(C(C)CC)c1=O (stereo not drawn) | > 79 µM (inactive)
32 | CCc1c(O)nc(SC)n(C(C)CC)c1=O (stereo not drawn) | > 79 µM (inactive)
33 | CC1=CC(=O)C(C(C)C)=C/C1=N/OS(=O)(=O)c1ccccc1 | 5.98 µM
34 | CC1=CC(=O)C(C(C)C)=CC1=NOS(=O)(=O)c1ccccc1 | 5.74 µM
35 | CCc1c(O)n(C2CCCCC2)c(=S)[nH]c1=O | > 79 µM (inactive)
36 | CC1=C/C(=N/OS(=O)(=O)c2ccccc2)C(C)=CC1=O | 6.82 µM
37 | CCCCSc1nc(O)c(CC)c(=O)n1C1CCCCC1 | > 79 µM (inactive)
38 | C=CCSc1nc(O)c(CC)c(=O)n1-c1ccc(C)cc1 | > 79 µM (inactive)
39 | CCCSc1nc(O)c(CC)c(=O)n1C(C)CC (stereo not drawn) | inactive
40 | C=CCSc1nc(O)c(CC)c(=O)n1C(C)CC (stereo not drawn) | inactive
41 | CCc1c(O)nc(SC(C)CC)n(C(C)CC)c1=O (stereo not drawn) | inactive
42 | C=CCn1c(SCc2ccccc2)nc(O)c(CC)c1=O | > 79 µM (inactive)
43 | CC1=C/C(=N/OS(=O)(=O)c2ccc(C)cc2)C=CC1=O | > 79 µM (inactive)
